Experimental data as given in ChEMBL document CHEMBL2434897, “Synthesis of 15-methylene-eburnamonine from (+)-vincamine, evaluation of anticancer activity, and investigation of mechanism of action by quantitative NMR” (Bioorg Med Chem Lett, 2013).

Key:
[1] = system: LNCaP; assay: Cytotoxicity against human LNCAP cells after 96 hrs by MTS assay; assay type: functional, cell-based
Method in brief: (§1)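 Cells kept in RPMI-1640 with 10% FBS and 1% penicillin/streptomycin at 37 °C under humidified 5% CO2. Seeded at 25,000 cells/well (KMS-12BM, RPMI-8226, U266) or 5000 cells/well (LNCaP), then exposed to graded drug concentrations or DMSO vehicle for 96 h. MTS read-out at OD 492 nm. LC50 from four-parameter logistic fit of log-transformed, vehicle-normalized OD; ≥3 independent experiments in triplicate.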

[2] = system: U-266; assay: Cytotoxicity against human U266 cells after 96 hrs by MTS assay; assay type: functional, cell-based; conditions: U-266, 96 h; method in brief: as §1
[3] = system: MDA-MB-231; assay: Cytotoxicity against human MDA-MB-231 cells after 96 hrs by MTS assay; assay type: functional, cell-based; conditions: MDA-MB-231, 96 h
[4] = system: RPMI-8226; assay: Cytotoxicity against human RPMI8226 cells after 96 hrs by MTS assay; assay type: functional, cell-based; conditions: RPMI-8226, 96 h; method in brief: as §1
[5] = Cytotoxicity against human KMS-12-BM cells after 96 hrs by MTS assay; assay type: functional, cell-based; method in brief: as §1
[6] = Cytotoxicity against human FnMSC cells after 96 hrs by MTS assay; assay type: cell-based; conditions: read-out: LC50

**Q.** For `C=C1C(=O)n2c3c(c4ccccc42)CCN2CCC[C@]1(CC)[C@@H]32`, which LC50 [1] is on record?
**A.** 9.5 µM

**Q.** What about the LC50 [2] of the same compound?
**A.** 4.3 µM

**Q.** What about the LC50 [3] of the same compound?
**A.** 14.1 µM

**Q.** And the LC50 [4]?
**A.** 12.2 µM

**Q.** And the LC50 [5]?
**A.** 4 µM

**Q.** And the CC50 at 96 h [6]?
**A.** 16.7 µM

**Q.** For `CC[C@]12CCCN3CCc4c(n(c5ccccc45)C(=O)C1)[C@@H]32` [VINBURNINE], which LC50 [1] is on record?
**A.** > 100 µM

**Q.** What about the LC50 [2] of the same compound?
**A.** > 100 µM

**Q.** And the LC50 [3]?
**A.** 41.8 µM

**Q.** And the LC50 [4]?
**A.** > 100 µM

**Q.** What about the LC50 [5] of the same compound?
**A.** > 100 µM
